Experimental data as given in ChEMBL document CHEMBL3272145, “Synthesis and some pharmacological properties of the 23-peptide 15-lysine-secretin-(5--27). Special role of the residue in position 15 in biological activity of the vasoactive intestinal polypeptide” (1978).
Activity calls are given as the source filed them. The rule behind the calls is not given here.

How the values were obtained:
Rattus norvegicus [1] = experiment: Induction of pancreatic secretory flow in iv dosed rat measured per 10 mins per gram wet weight of pancreas; format: functional
[2] = Vasolrelaxant activity in rat gastric fundus; format: functional, tissue-based; details: Stomach
[3] = Vasolrelaxant activity in guinea pig lung; format: functional; details: Cavia porcellus
Cavia porcellus [4] = species on record: Cavia porcellus; experiment: Vasolrelaxant activity in guinea pig trachea; format: functional, tissue-based
Rattus norvegicus [5] = species on record: Rattus norvegicus; experiment: Effect on exocrine pancreatic secretion in rat; format: functional, organism-based
Rattus norvegicus [6] = experiment: Induction of pancreatic secretory flow in iv dosed rat measured per 10 mins per gram wet weight of pancreas relative to secretin; format: functional
Cavia porcellus [7] = species on record: Cavia porcellus; experiment: Apparent binding affinity to VIP receptor in guinea pig acinar cells assessed as inhibition of VIP-induced cAMP accumulation measured as concentration required to occupy 50% of receptor; format: cell-based
Outline: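 Dispersed acinar cells from guinea pig pancreas. Apparent affinity for the VIP-preferring receptor was calculated from the fragment's ability to inhibit the cAMP increase caused by 10^-9 M VIP. Values are means (±1 SD) from three separate experiments.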

Cavia porcellus [8] = species on record: Cavia porcellus; experiment: Apparent binding affinity to secretin receptor in guinea pig acinar cells assessed as inhibition of secretin-induced cAMP accumulation measured as concentration required to occupy 50% of receptor; format: cell-based
Outline: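 Dispersed acinar cells from guinea pig pancreas. Apparent affinity for the secretin-preferring receptor was calculated from the fragment's ability to inhibit the cAMP increase caused by 10^-9 M secretin. Values are means (±1 SD) from three separate experiments.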

Compound	Activity (Rattus norvegicus [1])	Activity [2]	Activity [3]	Activity (Cavia porcellus [4])	Activity (Rattus norvegicus [5])	Emax (Rattus norvegicus [6]) [%]	Activity (Cavia porcellus [7]) [×10⁻⁷ M]	Activity (Cavia porcellus [8]) [×10⁻⁷ M]
SECRETIN	Active	–	–	–	–	–	–	–
CC[C@H](C)[C@H](NC(=O)[C@H](CO)NC(=O)[C@H](CC(N)=O)NC(=O)[C@H](CC(C)C)NC(=O)[C@H](Cc1ccc(O)cc1)NC(=O)[C@H](CCCCN)NC(=O)[C@H](CCCCN)NC(=O)[C@@H](NC(=O)[C@H](C)NC(=O)[C@H](CCSC)NC(=O)[C@H](CCC(N)=O)NC(=O)[C@H](CCCCN)NC(=O)[C@H](CCCN=C(N)N)NC(=O)[C@H](CC(C)C)NC(=O)[C@H](CCCN=C(N)N)NC(=O)[C@@H](NC(=O)[C@H](Cc1ccc(O)cc1)NC(=O)[C@H](CC(N)=O)NC(=O)[C@H](CC(=O)O)NC(=O)[C@@H](NC(=O)[C@H](Cc1ccccc1)NC(=O)[C@@H](NC(=O)[C@H](C)NC(=O)[C@H](CC(=O)O)NC(=O)[C@H](CO)NC(=O)[C@@H](N)Cc1c[nH]cn1)C(C)C)[C@@H](C)O)[C@@H](C)O)C(C)C)C(=O)N[C@@H](CC(C)C)C(=O)N[C@@H](CC(N)=O)C(N)=O	–	Active	Active	Active	–	–	–	–
H-TFTSELSRLRKSARLQRLLQGLV-NH2	12.9 µL	Active	Active	Active	inactive	20	10	12
H-TFTSELSRLRDSARLQRLLQGLV-NH2	–	Active	Active	Active	–	–	46	2.3
H-TFTSELSRLRNSARLQRLLQGLV-NH2	Active	–	–	–	inactive	–	8	1.9
